MrgX1 agonist: human MrgX1 receptor agonism, primary screen. Q96LB2. MrgX1-HEK293 cells, Fluo-4 calcium fluorescence, agonist mode; hits give high values. B-score at 10 µM. 310,000 compounds, 0.44% hits. AID 588627;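 active means calcium response B-score plate-corrected fluorescence ratio at least 3 library SD, with starting fluorescence B-score inside 5 SD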
Target sequence (Q96LB2 whole entry, looked up): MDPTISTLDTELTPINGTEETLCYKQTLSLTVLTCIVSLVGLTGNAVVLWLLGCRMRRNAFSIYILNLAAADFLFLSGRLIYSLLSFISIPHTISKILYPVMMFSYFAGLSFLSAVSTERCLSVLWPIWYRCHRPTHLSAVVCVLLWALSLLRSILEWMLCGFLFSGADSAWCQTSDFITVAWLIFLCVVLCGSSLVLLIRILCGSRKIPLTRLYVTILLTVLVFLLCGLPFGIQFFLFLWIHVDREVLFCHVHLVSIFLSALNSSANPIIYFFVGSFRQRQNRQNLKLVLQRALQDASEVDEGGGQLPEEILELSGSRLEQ
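System – MrgX1-expressing HEK293 cells · Incubation – cells plated overnight, dye loaded 0.5 h 37 °C, 0.5 h room temperature · Technique – kinetic Fluo-4 NW fluorescence of intracellular calcium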
MrgX1 allo act: allosterically activates human MrgX1 receptor signaling; Q96LB2; MrgX1-HEK293, Fluo-4 calcium flux, FDSS; hits give high values; B-score at 10 µM; 310,000 compounds, 0.63% hits; AID 588675;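 active means plate-corrected calcium response at least 3 library SD above typical, normal starting fluorescence, not activating the receptor alone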;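 further: compound read alongside a low EC10 to EC30 dose of BAM8-22 agonist; peak minus trough fluorescence over baseline measured at the second addition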
RGS4 inh: human RGS4 inhibition. HEK293 M3R/RGS4 inducible, Fluo-4 calcium flux; hits give high values; triggered by carbachol at its EC20. B-score at 10 µM. 310,000 compounds, 0.45% hits. AID 463165;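 active means B-score, a plate-corrected calcium signal, over three deviations above library mean, with baseline fluorescence within five deviations of library mean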;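 further: RGS4 expression induced by doxycycline in cells with stable M3 receptor; B-score is computed from the integrated fluorescence ratio over baseline after carbachol; higher B-score means a larger calcium signal and so more RGS4 inhibition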
Target sequence (P49798 whole entry, looked up): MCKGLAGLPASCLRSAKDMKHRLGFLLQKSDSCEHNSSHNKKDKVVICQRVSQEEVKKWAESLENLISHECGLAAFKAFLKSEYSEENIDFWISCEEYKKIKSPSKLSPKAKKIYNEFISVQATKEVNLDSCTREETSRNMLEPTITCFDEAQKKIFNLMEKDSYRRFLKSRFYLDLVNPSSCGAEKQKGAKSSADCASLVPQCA
RGS4 pot: RGS4 potentiation or activation. B-score at 10 µM. HEK293 M3R/inducible RGS4, carbachol calcium flux Fluo4; hits give low values. 310,000 compounds, 0.92% hits;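 active means B-score of the integrated calcium signal more than 4 SD below the library mean, with starting fluorescence not abnormally high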;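 further: negative B-score means reduced calcium response which marks RGS4 activation or potentiation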
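test system = M3R-expressing HEK293 line, RGS4 induced by doxycycline | probe or stimulus = carbachol at ECmax as muscarinic agonist stimulus | timing = dye loading 30 min 37 °C, buffer rest 30 min RT | signal = calcium dye Fluo4 fluorescence | evaluation = B score from integrated fluorescence ratio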
MrgX1 antag: blocks BAM8-22 activation of human MrgX1 receptor. MRGX1-HEK293 calcium flux, Fluo-4, BAM8-22 antagonism; hits give low values. 310,000 compounds, 1.3% hits. B-score at 10 µM;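 active means calcium-response B-score plate-corrected more than 3 library SD below zero, starting fluorescence within 5 deviations, no agonist response on first addition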;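 further: peak minus trough fluorescence over baseline after final BAM8-22 challenge near maximal dose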
RGS4 block valid: validation of RGS4 inhibitors | calcium response, % at 10 µM | HEK293 M3R/RGS4, carbachol calcium Fluo-4 fluorescence; carbachol added at its EC20; 0 = buffer wells, 100 = carbachol control | shares compounds with RGS4 inh | 1,700 compounds, 65% hits;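 active means duplicate-averaged calcium response above the buffer-only control mean plus 5 SD of those controls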;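 further: integrated fluorescence ratio F max minus min over baseline F0; higher response in RGS4-induced cells means RGS4 inhibition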
M3R Ca ctr: non-induced cell nonspecific activity of RGS4 inhibitors | shares compounds with RGS4 inh | HEK293 M3R non-induced, carbachol calcium Fluo-4; submaximal (EC20) carbachol stimulus; buffer wells 0%, carbachol control wells 100% | activity (percent), % at 10 µM | 1,900 compounds, 20% hits | AID 493000; call rule not given here;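 further: RGS4 induction absent so cells express M3R without RGS4; higher means more calcium signal and flags a non-specific hit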
M3R basal Ca ctr: second counter-screen for RGS4 inhibitors: non-induced cells without carbachol; AID 493001; 1,900 compounds, 22% hits; calcium response (agonist-mode artifact), % at 10 µM; shares compounds with RGS4 inh; HEK293 M3R/RGS4 non-induced, Fluo-4 calcium, no carbachol; normalised: buffer wells 0%, carbachol wells 100%;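 active means duplicate-averaged calcium rise in uninduced cells above buffer wells' mean plus 5 SD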
MrgX1 ag reconf: reconfirmed activator of human MrgX1 receptor signaling; shares compounds with MrgX1 agonist; MrgX1-HEK293, Fluo-4 calcium fluorescence, FDSS; activation, % at 10 µM; 600 compounds, 78% hits; AID 602412;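 active means calcium signal rise, corrected for plate position, at least 3 library SD high, with starting brightness within 5 such deviations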; further: reference of the scale not given here
MrgX1 PAM conf: human MrgX1 positive allosteric modulation, re-confirmation. shares compounds with MrgX1 allo act. MrgX1-HEK293, Fluo-4 calcium fluorescence, FDSS. activation (ratio percentage), % at 10 µM. 1,200 compounds, 13% hits. AID 602413;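 active means ratio at least 3 SD above the weak peptide control, stable starting fluorescence, no direct agonism earlier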;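 further: compound followed by low BAM8-22 agonist challenge near EC20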
MrgX1 antag conf: reconfirmed antagonist of human MrgX1 receptor signaling | shares compounds with MrgX1 antag | MrgX1-HEK293, BAM8-22 calcium flux, Fluo-4; hits give low values | remaining BAM8-22 calcium response % of control (hits give low values), % at 10 µM | 2,300 compounds, 19% hits | AID 602420;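 active means remaining agonist calcium response no higher than 100% minus 3 SD of agonist-only control wells, with starting fluorescence near control levels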;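 further: agonist BAM8-22 given at a near maximal EC90 to ECmax level; peak minus minimum fluorescence divided by baseline after agonist addition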
HEK293 Ca flux: counter-screen for MrgX1 antagonists: effect in parental HEK293 cells. shares compounds with MrgX1 antag. Fluo-4 calcium fluorescence, FDSS. fluorescence ratio F(max-min)/F0 at 10 µM. 4,000 compounds, 2% hits;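 active means duplicate-averaged calcium fluorescence ratio at least three times the standard deviation of buffer wells, a nonspecific response in parental cells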
HEK293 Ca counter: activity in parental HEK293 cells without MrgX1 | 4,000 compounds, 0.4% hits | shares compounds with MrgX1 antag | fluorescence ratio F(max-min)/F0 at 10 µM | parental HEK293 calcium flux, Fluo-4 fluorescence ratio; hits give high values;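 active means calcium fluorescence ratio, averaged over duplicates, at least 3 SD of the buffer-well ratio, meaning a nonspecific response in receptor-free cells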;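 further: untransfected parental HEK293 lacking MrgX1 used as counterscreen for MrgX1 allosteric activators; fluorescence change taken during the second addition on a kinetic imager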
HEK293 Ca cntr2: MrgX1 activator counter-screen hit in parental HEK293 cells; 4,000 compounds, 8.7% hits; fluorescence ratio F(max-min)/F0 at 10 µM; AID 624115; shares compounds with MrgX1 antag; Fluo-4 calcium fluorescence (FDSS); hits give high values;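 active means calcium fluorescence ratio at least three times the spread of buffer wells, meaning a non-specific response in parental cells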
An asterisk follows results filed as active; i = inactive; x = no result given. The list is not random: actives were taken first. Their share in the collection is about 3.5%.

SMILES	MrgX1 agonist	MrgX1 allo act	RGS4 inh	RGS4 pot	MrgX1 antag	RGS4 block valid	M3R Ca ctr	M3R basal Ca ctr	others
COc1cc2c(cc1OC)C(CSc1ccccc1C(=O)O)=NC(C)(C)C2	i	i	5.6*	i	i	9.5%*	i	i
O=C(CC1C(=O)NCCN1C(=O)Nc1ccccc1)Nc1ccc(F)cc1 (stereo not given)	i	i	i	i	i	x	i	i
CC(C)c1nc(SCC(=O)Nc2ccc(C(=O)O)cc2)c2c3c(sc2n1)CCCC3	i	i	4.7*	i	i	13%*	i	i
COC(CNC(=O)C1CCC(CNS(=O)(=O)c2c(C)cc(C)cc2C)CC1)OC (stereo not given)	i	i	i	i	i	x	x	x
CC(=O)Nc1ccc(NC(=O)COC(=O)/C(=C/c2ccccc2)n2nnnc2C)cc1	i	i	6.4*	i	i	18%*	i	i
COc1ccc(S(=O)(=O)N2CCN(c3ccc4nnc(-c5ccc(F)cc5)n4n3)CC2)cc1	i	i	i	i	i	x	32%*	i
O=[N+]([O-])c1c(NCCCO)cc(N2CCCCCC2)c2nonc12	i	i	i	i	i	x	x	x
C=C(C)CSc1[nH]c(=O)cc(C)c1C#N	i	i	i	i	i	x	x	x
COc1ccccc1NC(=O)/C(C#N)=C/c1ccncc1	i	i	i	i	i	x	x	x
COc1cc(C)ccc1OCc1cc(C(=O)N2CCC(c3ccc(F)cc3)C2)no1 (stereo not given)	i	i	i	i	i	x	x	x
Cc1ccc(CN=Cc2[nH]c3ccc(Br)c(Cl)c3c2O)cc1	i	i	i	i	-6.8*	i	i	48%*	MrgX1 antag conf=i;HEK293 Ca flux=0.23*;HEK293 Ca counter=i;HEK293 Ca cntr2=i
O=[N+]([O-])c1cc(-c2csc(NC(CO)c3nc4ccccc4n3CCOCCO)n2)ccc1Cl (stereo not given)	i	i	7.7*	i	i	6.0%*	40%*	i
Cc1ccc(N2C(=O)Cc3ccccc3C2=O)cc1	i	i	i	i	i	i	i	i
O=C(Nc1cccc(S(=O)(=O)N2CCCC2)c1)c1ccc2c(=O)n3c(nc2c1)CCCCC3	i	i	i	i	i	x	x	x
O=C(Cc1ccc(-c2ccccc2)cc1)OCC(=O)N1CCCC1=O	i	i	i	i	i	x	x	x
CCOc1cc(/C=C2\C(=O)ON=C2c2ccccc2)cc(Br)c1O	83*	i	i	i	i	i	i	322%*	MrgX1 ag reconf=i;HEK293 Ca flux=i;HEK293 Ca counter=i;HEK293 Ca cntr2=i
COc1cc(/C=C2\C(=O)ON=C2c2ccccc2)cc(Br)c1O	78*	i	4.7*	i	i	9.5%*	i	281%*	MrgX1 ag reconf=i;HEK293 Ca flux=i;HEK293 Ca counter=i;HEK293 Ca cntr2=i
Nc1ncnc2c1ncn2C1OC(CO)C(O)C1O (stereo not given)	i	9.4*	9.4*	i	i	41%*	71%*	i	MrgX1 PAM conf=i;HEK293 Ca flux=i;HEK293 Ca counter=i;HEK293 Ca cntr2=i
Cc1[nH]c2ccccc2c1/C=N/Nc1nc(N2CCCCC2)nc(N2CCCCC2)n1	i	i	11*	i	i	38%*	63%*	i
COc1ccc(C(C)NC(=S)NCc2ccc(F)cc2)cc1 (stereo not given)	i	i	i	i	i	x	x	x
Cc1ccc(-c2csc(NC(=O)CSc3nc4ccccc4[nH]3)n2)cc1	x	x	i	i	x	x	i	i
Cc1ccccc1NC(=O)c1ccc2c(c1)OCCO2	i	i	i	i	i	x	x	x
COc1cc(NC(=O)c2cccs2)c(C(=O)OCC(=O)NC(=O)NCc2ccccc2)cc1OC	i	i	i	i	i	x	x	x
Cc1ccc(-c2cc(-c3ccc(C)o3)nc(N)c2C#N)cc1	i	i	7*	i	i	i	i	i
CCOC(=O)[C@@H]1[C@H]2COc3cc(OC)ccc3[C@H]2N2C(=O)N(c3cccc(Cl)c3)C(=O)[C@]12C	i	i	i	i	i	i	i	i
CCOC(=O)CN(c1ccccn1)S(=O)(=O)c1ccc(OC)cc1	i	i	i	i	i	x	x	x
COc1cc(/C=C/C(=O)c2ccc(C)cc2)ccc1OCC#N	i	i	i	i	i	i	32%*	i
N#Cc1c(-c2ccccc2)c(-c2ccccc2)nn(CC(=O)NNC(=O)Nc2ccc(Cl)cc2)c1=O	i	i	i	i	i	x	i	i
CC(C)CN(C(=O)COC(=O)Cc1c[nH]c2ccccc12)c1c(N)n(Cc2ccccc2)c(=O)[nH]c1=O	i	i	i	i	i	x	x	x

Screens as filed in PubChem.
